Laboratory results as given in ChEMBL document CHEMBL4732224, “Structure activity refinement of phenylsulfonyl piperazines as antimalarials that block erythrocytic invasion” (Eur J Med Chem, 2021).
Converted amounts (≈) assume the structure as drawn. Each block holds one compound with its values, some of them ahead of it. The source made the active and inactive calls. No cut-off for these calls is given here.

How the values were obtained:
[1] = tested on: Plasmodium knowlesi; test: Antimalarial activity against asexual blood stage of Plasmodium knowlesi YHI assessed as reduction in cell viability after 48 hrs by EtBr staining based flow cytometric analysis; format: functional, organism-based
[2] = tested on: Plasmodium falciparum; test: Antimalarial activity against schizonts stage of Plasmodium falciparum D10 expressing PEXEL-Nluc infected in human RBC assessed as reduction in invasion at 5 times of EC90 concentration preincubated for 30 mins followed by compound wash out and measured after 24 hrs by luminometric method; format: functional, organism-based
[3] = tested on: Plasmodium falciparum; test: Antimalarial activity against asexual blood stage of chloroquine-resistant Plasmodium falciparum 7G8 assessed as reduction in cell viability after 72 hrs by EtBr staining based flow cytometric analysis; format: functional, organism-based; conditions: 7G8, 72 h
[4] = tested on: Plasmodium falciparum; test: Antimalarial activity against Plasmodium falciparum NF54 early stage (1 to 3) expressing Pfs16-LUC-GFP assessed as growth inhibition at 20 uM by high content imaging assay relative to control; format: functional; conditions: read-out: GI
[5] = tested on: Plasmodium falciparum; test: Antimalarial activity against asexual blood stage of artemisinin-resistant Plasmodium falciparum Cam3.12539T cambodian isolate assessed as reduction in cell viability after 72 hrs by EtBr staining based flow cytometric analysis; format: functional, organism-based; conditions: Cam3.12539T cambodian isolat
[6] = tested on: Plasmodium falciparum; test: Antimalarial activity against schizonts stage of Plasmodium falciparum D10 expressing GFP infected in human RBC assessed as reduction in ring stage formation at 4 times of EC90 concentration after 6 hrs by flow cytometric analysis; format: functional, organism-based
[7] = tested on: Plasmodium falciparum; test: Antimalarial activity against Plasmodium falciparum NF54 late stage ([…]) expressing Pfs16-LUC-GFP assessed as growth inhibition at 20 uM by high content imaging assay relative to control; format: functional; conditions: read-out: GI
[8] = Selectivity ratio of IC50 for antimalarial activity against asexual blood stage of chloroquine-resistant Plasmodium falciparum 7G8 to IC50 for antimalarial activity against asexual blood stage of Plasmodium falciparum 3D7; format: functional
[9] = tested on: Plasmodium falciparum; test: Antimalarial activity against Plasmodium falciparum NF54 late stage ([…]) expressing Pfs16-LUC-GFP assessed as growth inhibition by high content imaging assay; format: functional, organism-based
[10] = tested on: Plasmodium falciparum; test: Antimalarial activity against schizonts stage of Plasmodium falciparum D10 expressing GFP infected in human RBC assessed as reduction in merozoites invade to RBC at 4 times of EC90 concentration after 6 hrs by flow cytometric analysis; format: functional, organism-based
[11] = tested on: Plasmodium falciparum; test: Antimalarial activity against Plasmodium falciparum 3D7 incubated for 72 hrs by LDH assay; format: functional, organism-based; conditions: 3D7, 72 h
Method in brief: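 Asexual blood-stage P. falciparum 3D7 parasites were cultured with compound for 72 h, and viability was read by lactate dehydrogenase (LDH) activity.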

[12] = tested on: Plasmodium falciparum; test: Antimalarial activity against Plasmodium falciparum NF54 early stage (1 to 3) expressing Pfs16-LUC-GFP assessed as growth inhibition by high content imaging assay; format: functional, organism-based
[13] = tested on: Plasmodium falciparum; test: Antimalarial activity against asexual blood stage of chloroquine-resistant Plasmodium falciparum Dd2 assessed as reduction in cell viability after 72 hrs by EtBr staining based flow cytometric analysis; format: functional, organism-based; conditions: Dd2, 72 h
[14] = tested on: Plasmodium falciparum; test: Antimalarial activity against asexual blood stage of Plasmodium falciparum 3D7 assessed as reduction in cell viability after 72 hrs by EtBr staining based flow cytometric analysis; format: functional, organism-based; conditions: 3D7, 72 h
[15] = tested on: HepG2; test: Cytotoxicity against human HePG2 cells assessed as growth inhibition after 48 hrs by Cell Titer-Glo assay; format: cell-based; conditions: HepG2, 48 h
[16] = tested on: Plasmodium falciparum; test: Antimalarial activity against asexual blood stage of Mefloquine-resistant Plasmodium falciparum W2mef assessed as reduction in cell viability after 72 hrs by EtBr staining based flow cytometric analysis; format: functional, organism-based
[17] = Intrinsic clearance in mouse liver microsomes at 1 uM in presence of NADPH measured up to 60 mins by LC-MS analysis; format: ADME, Microsome; conditions: read-out: CLH
[18] = tested on: Plasmodium falciparum; test: Antimalarial activity against asexual blood stages of Plasmodium falciparum 3D7 infected in human RBC by Live cell microscopic method; format: functional, organism-based; conditions: 3D7, Erythrocyte
[19] = Solubility of compound in PBS at pH 6.5 by nephelometric analysis; format: physicochemical

Structure (SMILES): C[C@@H](C(=O)N1CCCCC1)N1CCN(S(=O)(=O)c2ccc(C(C)(C)C)cc2)CC1
EC50 [1]: 1300 nM | Activity [2]: Active | EC50 [3]: 5100 nM | inhibition of growth at 20 µM [4]: 49% | EC50 [5]: 1300 nM | Activity [6]: Active | inhibition of growth at 20 µM [7]: 41% | Ratio IC50 [8]: 8 | EC50 [9]: > 10000 nM | Activity [10]: Active | EC50 [11]: 200 nM | EC50 [12]: > 10000 nM | EC50 [13]: 860 nM | EC50 [14]: 610 nM | EC50 [15]: > 40000 nM | EC50 [16]: 490 nM

Structure (SMILES): C[C@@H](C(=O)N1CCc2ccccc2C1(C)C)N1CCN(S(=O)(=O)c2ccc(C(C)(C)C)cc2)CC1
EC50 [1]: 90 nM | Activity [2]: Active | EC50 [3]: 30 nM | inhibition of growth at 20 µM [4]: 79% | EC50 [5]: 20 nM | Activity [6]: Active | inhibition of growth at 20 µM [7]: 59% | EC50 [9]: > 10000 nM | Activity [10]: Active | EC50 [11]: 110 nM | EC50 [12]: > 10000 nM | EC50 [13]: 60 nM | EC50 [14]: 10 nM | EC50 [15]: 26000 nM | EC50 [16]: 40 nM

CLint scaled at 1 µM [17]: > 2100 mL/min/kg | EC50 [18]: 900 nM | EC50 [11]: 690 nM
Structure (SMILES): CC(C(=O)N1CCCC1)N1CCN(S(=O)(=O)c2ccc(C(C)(C)C)cc2)CC1 (stereo not given)
EC50 [15]: > 40000 nM

Structure (SMILES): C[C@@H](C(=O)N1CC2CC2C1)N1CCN(S(=O)(=O)c2ccc(C(C)(C)C)cc2)CC1 (stereo not given in full)
EC50 [1]: 140 nM | Activity [2]: Active | EC50 [3]: 80 nM | inhibition of growth at 20 µM [4]: 44% | EC50 [5]: 60 nM | Activity [6]: Active | inhibition of growth at 20 µM [7]: 36% | EC50 [9]: > 10000 nM | Activity [10]: Active | EC50 [11]: 130 nM | EC50 [12]: > 10000 nM | EC50 [13]: 70 nM | EC50 [14]: 30 nM | EC50 [15]: > 40000 nM | EC50 [16]: 60 nM

microsomal CLint at 1 µM [17]: 473 µL/min/mg | EC50 [11]: 920 nM
Structure (SMILES): CC(C(=O)N1CCCC1)N1[C@@H]2CC[C@H]1CN(S(=O)(=O)c1ccc(C(C)(C)C)cc1)C2 (stereo not given in full)
EC50 [15]: > 40000 nM

EC50 [11]: 300 nM | solubility kinetic [19]: 25 µM (≈ 10.2 µg/mL)
Structure (SMILES): C[C@@H](C(=O)N1CCCC1)N1CCN(S(=O)(=O)c2ccc(C(C)(C)C)cc2)CC1
EC50 [15]: > 40000 nM

Structure (SMILES): C[C@@H](C(=O)N1CCC(F)(F)CC1)N1CCN(S(=O)(=O)c2ccc(C(C)(C)C)cc2)CC1
EC50 [1]: 260 nM | Activity [2]: Active | EC50 [3]: 110 nM | inhibition of growth at 20 µM [4]: 59% | EC50 [5]: 80 nM | Activity [6]: Active | inhibition of growth at 20 µM [7]: 47% | EC50 [9]: > 10000 nM | Activity [10]: Active | EC50 [11]: 200 nM | EC50 [12]: > 10000 nM | EC50 [13]: 110 nM | EC50 [14]: 50 nM | EC50 [15]: > 40000 nM | EC50 [16]: 90 nM

Structure (SMILES): CC(C(=O)N1CCc2ccccc2C1(C)C)N1CCN(S(=O)(=O)c2ccc(C(C)(C)C)cc2)CC1 (stereo not given)
microsomal CLint at 1 µM [17]: > 866 µL/min/mg | EC50 [11]: 180 nM | EC50 [15]: 31000 nM | solubility kinetic [19]: < 1.6 µM
